Data taken from publication PMC6044135 (Indian Journal of Pharmacology, 2018).

Experiments:
[1] = intraperitoneal administration, ref 32 (Kirman et al.); cited from earlier work
[2] = Pharmacokinetics of serum Cr after oral gavage; assay type: in vivo, Sprague-Dawley rat; details: for serum concentration of Cr: at 1.5 h
In short: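 SD rats (180 ± 10 g, male and female, 10/group) received 20 μg Cr/kg bw either by gavage after a 12 h fast or via the caudal vein. Blood was drawn retro-orbitally into heparinized tubes at 0–72 h, over 21 time points. Serum (10,000 g, 10 min, 4°C) was wet-digested, 0.1 mL in nitric/perchloric acid (1:4, v/v), and Cr read by simultaneous ICP-OES. Compartment model chosen by AIC and F-test.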

Bioavailability analysis = assay type: in vivo, Sprague-Dawley rat; details: for absolute bioavailability (FAB): AUCig × 100%/AUCiv; for relative bioavailability (FRB): oral, AUC chromium malate × 100%/AUC chromium picolinate
In short: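 AUCs came from compartment-model fits of serum Cr–time data in SD rats of each sex. Dosing was 20 μg Cr/kg bw by oral gavage or caudal-vein injection. Relative bioavailability = AUC of test compound ×100%/AUC of chromium picolinate, both oral. Absolute bioavailability = AUC intragastric ×100%/AUC IV.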

[3] = Tissue distribution of Cr; assay type: in vivo, Sprague-Dawley rat; details: oral gavage; for level of Cr in brain / level of Cr in heart / level of Cr in kidney / level of Cr in liver / level of Cr in lung / level of Cr in spleen: at 12 h
In short: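 Male and female SD rats were dosed by oral gavage and killed under anhydrous diethyl ether anaesthesia at 0.25–48 h postdose. Heart, liver, spleen, lung, kidneys and brain were collected, wet-digested as for serum, and Cr measured by simultaneous ICP-OES. Results given per g tissue.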

[4] = Faeces distribution of Cr; assay type: in vivo, Sprague-Dawley rat; details: oral gavage, 20 μg Cr/kg bw; for feces concentration of Cr: at 5 h
diabetic mice = details: cited from earlier work
[5] = cited from earlier work
[6] = cited from earlier work; remark: listed apart in the source
[7] = test system: rats with type 2 diabetes; details: cited from earlier work
[8] = cited from earlier work; remark: listed apart in the source
[9] = cited from earlier work; remark: listed apart in the source
[10] = may be caused by the ligand (picolinate); cited from earlier work

[Cl][Cr]([Cl])[Cl] [chromium trichloride]
order of chromium level in mouse organs [1]: liver > kidney > pancreas > spleen > testes > lungs > heart > brain

O=C(O)CC(O)C(=O)O.O=C(O)CC(O)C(=O)O.O=C(O)CC(O)C(=O)O.[Cr].[Cr] (stereo not drawn) [Chromium malate, chromium malate]
Tmax of serum concentration of Cr ([2]; 20 μg Cr/kg bw, sex not split): 1.5 h | serum concentration of Cr ([2]; female rats, 20 μg Cr/kg bw): 4760 ± 550 ng/mL | serum concentration of Cr ([2]; male rats, 20 μg Cr/kg bw): 4630 ± 370 ng/mL | AUC0→∞ compared with chromium picolinate ([2]; male rats, P ≤ 0.05): higher | MRT compared with chromium picolinate group ([2]; rats of the same sex, P < 0.05): significantly higher | absolute bioavailability (FAB) (Bioavailability analysis; female rats): 113.28% ± 1.72% | relative bioavailability (FRB) (Bioavailability analysis; female rats): 105.28% ± 1.62% | absolute bioavailability (FAB) (Bioavailability analysis; male rats): 111.80% ± 1.81% | relative bioavailability (FRB) (Bioavailability analysis; male rats): 115.73% ± 2.03% | level of Cr in brain ([3]; female rats): 0.6 µg/g | level of Cr in heart ([3]; female rats): 0.50 µg/g | level of Cr in kidney ([3]; female rats): 0.78 µg/g | level of Cr in liver ([3]; female rats): 0.60 µg/g | level of Cr in lung ([3]; female rats): 0.49 µg/g | level of Cr in spleen ([3]; female rats): 0.40 µg/g | tissue distribution of Cr in comparison with control (male and female) groups ([3]; male and female rats): no notable change | level of Cr in brain ([3]; male rats): 0.67 µg/g | level of Cr in heart ([3]; male rats): 0.52 µg/g | level of Cr in kidney ([3]; male rats): 0.84 µg/g | level of Cr in liver ([3]; male rats): 0.61 µg/g | level of Cr in lung ([3]; male rats): 0.52 µg/g | level of Cr in spleen ([3]; male rats): 0.40 µg/g | feces concentration of Cr ([4]; female rats): 0.47 ± 0.04 µg/g | feces concentration of Cr ([4]; male rats): 0.50 ± 0.06 µg/g | feces concentration of Cr in comparison with chromium picolinate group ([4]; same gender rats): no notable change | blood glucose level (diabetic mice): could improve blood glucose level | oxidative DNA damage [5]: no oxidative DNA damage | toxicity in the acute toxicity study and subacute toxicity study [6]: nontoxic | FBG level and insulin resistance [7]: could improve FBG level and insulin resistance | 90-day repeated dose oral toxicity and reproductive toxicity [8]: no remarkable influence

O=C([O-])c1cccnc1.O=C([O-])c1cccnc1.O=C([O-])c1cccnc1.[Cr+3] [chromium nicotinate]
solubility [9]: poor solubility

O=C([O-])c1ccccn1.O=C([O-])c1ccccn1.O=C([O-])c1ccccn1.[Cr+3] [Chromium picolinate, chromium picolinate]
genotoxicity, cytotoxicity, and tumorigenesis [10]: had shown the genotoxicity, cytotoxicity, and tumorigenesis
